Source: ChEMBL document CHEMBL4402598, “Design and Synthesis of Bitopic 2-Phenylcyclopropylmethylamine (PCPMA) Derivatives as Selective Dopamine D3 Receptor Ligands” (J Med Chem, 2020)
Values belong to the compound of their own block, whether it stands above or below them.

Key:
[1] = Ratio of drug level in ICR mouse brain to plasma at 5 mg/kg, iv measured after 0.5 hrs by LC-MS/MS analysis; format: ADME, organism-based; conditions: read-out: BPR
Summary of the method: (§1)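 Male ICR mice (6-8 weeks, ~25 g) received compound in saline, 5 mg/kg iv or 10 mg/kg po. Brains collected at 0.5 and 2.0 h, saline-washed, weighed, homogenized in cold 50% methanol (1 g:3 mL). Plasma prepared from orbital blood. Samples held at -80 °C; LC-MS/MS quantitation. Brain/plasma ratio calculated from the two concentrations.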

D(4) dopamine receptor = target: T1, D(4) dopamine receptor (Homo sapiens, UniProt P21917); assay: Displacement of [3H]-N-methylspiperone from recombinant human D4 receptor stably expressed in HEK cell membranes measured after 90 mins by microbeta scintillation counting method
T1 sequence (P21917 whole entry): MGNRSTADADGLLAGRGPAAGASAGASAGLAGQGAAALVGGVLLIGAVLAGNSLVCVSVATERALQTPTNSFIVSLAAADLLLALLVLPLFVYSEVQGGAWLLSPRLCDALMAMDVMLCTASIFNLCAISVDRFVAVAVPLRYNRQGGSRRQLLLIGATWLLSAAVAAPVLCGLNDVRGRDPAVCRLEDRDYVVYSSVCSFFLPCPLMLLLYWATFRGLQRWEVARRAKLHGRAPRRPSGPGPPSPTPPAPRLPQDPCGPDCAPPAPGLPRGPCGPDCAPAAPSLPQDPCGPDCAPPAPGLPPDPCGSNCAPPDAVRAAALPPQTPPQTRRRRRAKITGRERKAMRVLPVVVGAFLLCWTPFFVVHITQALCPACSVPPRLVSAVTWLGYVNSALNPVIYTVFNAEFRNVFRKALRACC

[2] = Tmax in ICR mouse at 10 mg/kg, po by LC-MS/MS analysis; format: ADME, organism-based; conditions: in vivo
Summary of the method: (§2)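 Male ICR mice (6-8 weeks, ~25 g) dosed with compound dissolved in saline, 5 mg/kg iv or 10 mg/kg po, nine animals per group. Samples stored at -80 °C; drug quantified by LC-MS/MS.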

D(1B) dopamine receptor = D(1B) dopamine receptor (Homo sapiens, UniProt P21918); assay: Displacement of [3H]-SCH23390 from recombinant human D5 receptor transiently expressed in HEKT cell membranes measured after 90 mins by microbeta scintillation counting method
Chain of D(1B) dopamine receptor (P21918 whole entry): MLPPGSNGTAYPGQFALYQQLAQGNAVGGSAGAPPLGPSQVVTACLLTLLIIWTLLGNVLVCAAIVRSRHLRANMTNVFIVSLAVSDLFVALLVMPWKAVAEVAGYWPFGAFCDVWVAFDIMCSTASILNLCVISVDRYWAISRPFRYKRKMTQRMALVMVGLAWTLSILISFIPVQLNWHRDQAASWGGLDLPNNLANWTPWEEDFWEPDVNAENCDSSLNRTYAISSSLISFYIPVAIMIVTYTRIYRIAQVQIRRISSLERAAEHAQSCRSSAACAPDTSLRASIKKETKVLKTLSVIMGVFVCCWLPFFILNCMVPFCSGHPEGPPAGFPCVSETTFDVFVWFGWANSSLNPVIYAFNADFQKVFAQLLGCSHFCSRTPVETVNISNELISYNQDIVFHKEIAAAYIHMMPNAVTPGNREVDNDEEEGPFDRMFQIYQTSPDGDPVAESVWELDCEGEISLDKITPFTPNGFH

[3] = Half life in ICR mouse at 5 mg/kg, iv by LC-MS/MS analysis; format: ADME, organism-based; conditions: in vivo; summary of the method: as §2
D(1A) dopamine receptor = D(1A) dopamine receptor (Homo sapiens, UniProt P21728); assay: Displacement of [3H]-SCH23390 from recombinant human D1 receptor transiently expressed in HEKT cell membranes measured after 90 mins by microbeta scintillation counting method
Chain of D(1A) dopamine receptor (P21728 whole entry): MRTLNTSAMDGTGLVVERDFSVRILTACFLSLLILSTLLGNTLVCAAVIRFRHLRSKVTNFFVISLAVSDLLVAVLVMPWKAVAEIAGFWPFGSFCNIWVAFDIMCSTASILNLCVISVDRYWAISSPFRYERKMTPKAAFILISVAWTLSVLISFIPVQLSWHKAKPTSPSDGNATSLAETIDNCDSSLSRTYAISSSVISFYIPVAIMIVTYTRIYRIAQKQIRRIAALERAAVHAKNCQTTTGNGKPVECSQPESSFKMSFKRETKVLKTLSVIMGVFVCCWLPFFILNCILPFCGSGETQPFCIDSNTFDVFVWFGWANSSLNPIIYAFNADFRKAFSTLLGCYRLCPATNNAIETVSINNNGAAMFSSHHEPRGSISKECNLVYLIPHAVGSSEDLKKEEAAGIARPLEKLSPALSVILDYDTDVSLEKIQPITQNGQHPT

[4] = Drug level in ICR mouse brain at 5 mg/kg, iv measured after 2 hrs by LC-MS/MS analysis; format: ADME, organism-based; summary of the method: as §1
D(2) dopamine receptor = D(2) dopamine receptor (Homo sapiens, UniProt P14416); assay: Displacement of [3H]-N-methylspiperone from recombinant human D2 receptor stably expressed in fibroblast cell membranes measured after 90 mins by microbeta scintillation counting method
Chain of D(2) dopamine receptor (P14416 whole entry): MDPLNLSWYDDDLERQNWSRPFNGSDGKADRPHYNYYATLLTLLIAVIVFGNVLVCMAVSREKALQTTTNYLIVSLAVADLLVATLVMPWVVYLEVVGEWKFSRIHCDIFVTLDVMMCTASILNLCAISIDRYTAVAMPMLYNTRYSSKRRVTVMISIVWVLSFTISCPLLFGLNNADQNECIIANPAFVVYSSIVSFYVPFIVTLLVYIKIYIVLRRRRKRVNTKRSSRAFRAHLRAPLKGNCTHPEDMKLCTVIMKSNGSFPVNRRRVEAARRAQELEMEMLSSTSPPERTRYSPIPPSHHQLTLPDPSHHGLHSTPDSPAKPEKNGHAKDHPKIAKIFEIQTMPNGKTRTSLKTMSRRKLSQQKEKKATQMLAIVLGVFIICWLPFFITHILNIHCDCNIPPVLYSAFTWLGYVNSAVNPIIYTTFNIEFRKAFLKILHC

[5] = target: 5-hydroxytryptamine receptor 2B (Homo sapiens, UniProt P41595); assay: Agonist activity at 5HT2B receptor (unknown origin) expressed in HEK293 cells co-expressing Gq assessed as induction of calcium mobilization measured at 1 sec interval for 60 secs by Fluo-4 calcium dye based FLIPR assay; format: cell-based; conditions: hek293, 1 min
Chain of 5-hydroxytryptamine receptor 2B (P41595 whole entry): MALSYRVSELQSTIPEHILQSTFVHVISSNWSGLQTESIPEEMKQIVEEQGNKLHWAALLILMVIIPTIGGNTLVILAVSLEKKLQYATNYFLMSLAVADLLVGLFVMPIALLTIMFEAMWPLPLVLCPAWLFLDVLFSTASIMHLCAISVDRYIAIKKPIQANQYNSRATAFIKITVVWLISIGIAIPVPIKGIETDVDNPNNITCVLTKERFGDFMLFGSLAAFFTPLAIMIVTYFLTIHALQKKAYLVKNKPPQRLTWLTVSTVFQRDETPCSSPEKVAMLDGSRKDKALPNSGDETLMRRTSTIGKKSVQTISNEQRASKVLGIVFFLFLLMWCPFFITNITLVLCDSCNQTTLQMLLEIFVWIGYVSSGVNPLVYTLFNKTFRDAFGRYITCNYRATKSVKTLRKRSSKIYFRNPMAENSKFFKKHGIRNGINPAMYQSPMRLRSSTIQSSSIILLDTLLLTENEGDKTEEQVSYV

[6] = Cmax in ICR mouse at 10 mg/kg, po by LC-MS/MS analysis; format: ADME, organism-based; design: dose 10 mg/kg, route oral; conditions: in vivo; summary of the method: as §2
[7] = MRT in ICR mouse at 5 mg/kg, iv by LC-MS/MS analysis; format: ADME, organism-based; conditions: in vivo; summary of the method: as §2
[8] = Volume of distribution at steady state in ICR mouse at 5 mg/kg, iv by LC-MS/MS analysis; format: ADME, organism-based; conditions: in vivo, read-out: Vdss; summary of the method: as §2
[9] = Half life in ICR mouse at 10 mg/kg, po by LC-MS/MS analysis; format: ADME, organism-based; conditions: in vivo; summary of the method: as §2
[10] = Drug level in ICR mouse plasma at 10 mg/kg, po measured after 0.5 hrs by LC-MS/MS analysis; format: ADME, organism-based; summary of the method: as §1
[11] = Drug level in ICR mouse plasma at 5 mg/kg, iv measured after 0.5 hrs by LC-MS/MS analysis; format: ADME, organism-based; summary of the method: as §1
[12] = target: T2, 5-hydroxytryptamine receptor 2C (Homo sapiens, UniProt P28335); assay: Antagonist activity at human 5HT2C receptor stably expressed in HEK293 cells co-expressing Gq assessed as inhibition of 5-HT-induced calcium mobilization preincubated for 15 mins followed by 5-HT addition and measured at 1 sec interval for 60 secs by Fluo-4 calcium dye based FLIPR assay; format: functional, cell-based
T2 sequence (P28335 whole entry): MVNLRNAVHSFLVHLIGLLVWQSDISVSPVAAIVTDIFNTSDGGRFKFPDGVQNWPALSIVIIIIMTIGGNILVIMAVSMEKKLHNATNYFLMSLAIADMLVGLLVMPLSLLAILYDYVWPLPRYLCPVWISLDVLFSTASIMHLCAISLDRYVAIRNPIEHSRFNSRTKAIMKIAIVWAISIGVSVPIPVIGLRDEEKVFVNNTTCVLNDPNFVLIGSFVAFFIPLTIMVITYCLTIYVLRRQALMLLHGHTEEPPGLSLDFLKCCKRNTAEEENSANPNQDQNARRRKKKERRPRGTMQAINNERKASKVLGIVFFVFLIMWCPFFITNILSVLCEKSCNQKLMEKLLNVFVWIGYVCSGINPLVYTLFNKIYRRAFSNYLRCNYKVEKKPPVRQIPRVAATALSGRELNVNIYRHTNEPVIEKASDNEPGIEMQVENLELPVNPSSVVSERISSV
Summary of the method: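 5-HT2C stably transfected HEK293 cells, loaded with Fluo-4 Direct (HBSS, 20 mM HEPES pH 7.4, 2.5 mM probenecid; 50 min 37 °C, 10 min room temperature). Test compound added, then 5-HT (final 1 nM) 15 min later.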

[13] = MRT in ICR mouse at 10 mg/kg, po by LC-MS/MS analysis; format: ADME, organism-based; conditions: in vivo; summary of the method: as §2
[14] = AUC (0 to t) in ICR mouse at 10 mg/kg, po by LC-MS/MS analysis; format: ADME, organism-based; conditions: in vivo; summary of the method: as §2
[15] = target: T2, 5-hydroxytryptamine receptor 2C; assay: Displacement of [3H]-Mesulergine from recombinant human 5HT2C receptor expressed in HEKT cell membranes measured after 90 mins by microbeta scintillation counting method
[16] = Drug level in ICR mouse brain at 10 mg/kg, po measured after 0.5 hrs by LC-MS/MS analysis; format: ADME, organism-based; summary of the method: as §1
[17] = Oral bioavailability in ICR mouse at 10 mg/kg by LC-MS/MS analysis; format: ADME, organism-based; conditions: in vivo; summary of the method: as §2
[18] = Drug level in ICR mouse plasma at 5 mg/kg, iv measured after 2 hrs by LC-MS/MS analysis; format: ADME, organism-based; summary of the method: as §1
[19] = Drug level in ICR mouse brain at 5 mg/kg, iv measured after 0.5 hrs by LC-MS/MS analysis; format: ADME, organism-based; summary of the method: as §1
[20] = Drug level in ICR mouse brain at 10 mg/kg, po measured after 2 hrs by LC-MS/MS analysis; format: ADME, organism-based; summary of the method: as §1
[21] = Ratio of drug level in ICR mouse brain to plasma at 10 mg/kg, po measured after 2 hrs by LC-MS/MS analysis; format: ADME, organism-based; conditions: read-out: BPR; summary of the method: as §1
[22] = Clearance in ICR mouse at 5 mg/kg, iv by LC-MS/MS analysis; format: ADME, organism-based; conditions: in vivo; summary of the method: as §2
[23] = Ratio of drug level in ICR mouse brain to plasma at 5 mg/kg, iv measured after 2 hrs by LC-MS/MS analysis; format: ADME, organism-based; conditions: read-out: BPR; summary of the method: as §1
[24] = Drug level in ICR mouse plasma at 10 mg/kg, po measured after 2 hrs by LC-MS/MS analysis; format: ADME, organism-based; summary of the method: as §1
[25] = target: 5-hydroxytryptamine receptor 2A (Homo sapiens, UniProt P28223); assay: Agonist activity at 5HT2A receptor (unknown origin) expressed in HEK293 cells co-expressing Gq assessed as induction of calcium mobilization measured at 1 sec interval for 60 secs by Fluo-4 calcium dye based FLIPR assay; format: cell-based; conditions: hek293, 1 min
Chain of 5-hydroxytryptamine receptor 2A (P28223 whole entry): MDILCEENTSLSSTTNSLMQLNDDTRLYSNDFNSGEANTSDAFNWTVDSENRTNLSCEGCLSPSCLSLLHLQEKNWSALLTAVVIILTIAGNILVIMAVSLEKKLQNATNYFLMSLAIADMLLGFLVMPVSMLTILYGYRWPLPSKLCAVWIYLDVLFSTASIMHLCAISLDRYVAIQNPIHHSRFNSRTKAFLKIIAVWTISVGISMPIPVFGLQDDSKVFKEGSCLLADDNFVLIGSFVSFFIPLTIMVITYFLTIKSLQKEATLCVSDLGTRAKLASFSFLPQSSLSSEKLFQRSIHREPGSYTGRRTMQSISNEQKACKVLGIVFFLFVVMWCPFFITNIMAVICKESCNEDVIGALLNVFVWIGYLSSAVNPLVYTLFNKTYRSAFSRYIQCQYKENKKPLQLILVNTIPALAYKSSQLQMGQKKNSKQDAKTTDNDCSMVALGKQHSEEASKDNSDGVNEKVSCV

[26] = AUC (0 to t) in ICR mouse at 5 mg/kg, iv by LC-MS/MS analysis; format: ADME, organism-based; conditions: in vivo; summary of the method: as §2
[27] = Ratio of drug level in ICR mouse brain to plasma at 10 mg/kg, po measured after 0.5 hrs by LC-MS/MS analysis; format: ADME, organism-based; conditions: read-out: BPR; summary of the method: as §1
[28] = target: T2, 5-hydroxytryptamine receptor 2C; assay: Agonist activity at human 5HT2C receptor stably expressed in HEK293 cells co-expressing Gq assessed as induction of calcium mobilization measured at 1 sec interval for 60 secs by Fluo-4 calcium dye based FLIPR assay; format: functional, cell-based
Summary of the method: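 HEK293 cells stably expressing 5-HT2C, plated overnight in DMEM with 1% dialyzed FBS (15,000 cells/well), loaded with Fluo-4 Direct in HBSS/20 mM HEPES pH 7.4/2.5 mM probenecid for 50 min at 37 °C, then 10 min at room temperature. FLIPR read 1/s for 2 min; 10 s baseline subtracted from peak within 60 s; fold of basal. Mean of ≥3 experiments.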

Kp at 0.5 h [1]: 3.88
Ki (D(4) dopamine receptor): 1050 nM
Tmax [2]: 1 h
Ki (D(1B) dopamine receptor): > 5000 nM
half-life [3]: 3.12 h
Ki (D(1A) dopamine receptor): 1380 nM
concentration at 2 h [4]: 543 ng/mL
Ki (D(2) dopamine receptor): 537 nM
Activity [5]: Not Active
Cmax [6]: 63.9 ng/mL
MRT [7]: 3.4 h
Vd [8]: 23.8 L/kg
half-life [9]: 4.11 h
concentration at 0.5 h [10]: 35.5 ng/mL
concentration at 0.5 h [11]: 215 ng/mL
IC50 [12]: > 30000 nM
MRT [13]: 6 h
AUC(0-t) [14]: 428 ng·h/mL
Ki [15]: 513 nM
concentration at 0.5 h [16]: 51.3 ng/mL
bioavailability [17]: 34.1%
concentration at 2 h [18]: 94.8 ng/mL
concentration at 0.5 h [19]: 833 ng/mL
concentration at 2 h [20]: 160 ng/mL
Kp at 2 h [21]: 2.36
clearance [22]: 117 mL/min/kg
Kp at 2 h [23]: 5.72
concentration at 2 h [24]: 67.7 ng/mL
Activity [25]: Active
AUC(0-t) [26]: 629 ng·h/mL
Kp at 0.5 h [27]: 1.45
Structure (SMILES): CCCN(CCCCNC(=O)c1cc2ccccc2[nH]1)C[C@@H]1C[C@H]1c1cccc(Cl)c1Cl.Cl

EC50 [28]: 738 nM
Ki (D(4) dopamine receptor): 912 nM
Ki (D(1B) dopamine receptor): > 5000 nM
Ki (D(1A) dopamine receptor): 2340 nM
Activity [5]: Not Active
Ki [15]: 44.7 nM
Activity [25]: Active
Structure (SMILES): CCCN(CCCCNC(=O)c1ccc(-c2ccccn2)cc1)C[C@H]1C[C@@H]1c1cccc(Cl)c1Cl.Cl

EC50 [28]: 3540 nM
Ki (D(4) dopamine receptor): 776 nM
Ki (D(1B) dopamine receptor): > 5000 nM
Ki (D(1A) dopamine receptor): 1050 nM
Ki (D(2) dopamine receptor): 1150 nM
Activity [5]: Not Active
Ki [15]: 138 nM
Activity [25]: Active
Structure (SMILES): CCCN(CCCCNC(=O)c1ccc2ccccc2c1)C[C@H]1C[C@@H]1c1cccc(Cl)c1Cl.Cl

EC50 [28]: 2550 nM
Ki (D(4) dopamine receptor): 676 nM
Ki (D(1B) dopamine receptor): > 5000 nM
Ki (D(1A) dopamine receptor): 1120 nM
Ki (D(2) dopamine receptor): 992 nM
Activity [5]: Not Active
Ki [15]: 61.7 nM
Activity [25]: Active
Structure (SMILES): CCCN(CCCCNC(=O)c1cc2ccccc2[nH]1)C[C@H]1C[C@@H]1c1cccc(Cl)c1Cl.Cl
